# Source: ChEMBL document CHEMBL1156731, “Antifungal activity of synthetic di(hetero)arylamines based on the benzo[b]thiophene moiety” (2008)
# Activity calls are given as the source filed them. The rule behind the calls is not given here.
# How the values were obtained:
# Pichia kudriavzevii = assay: Antifungal activity against Candida krusei ATCC 6258 after 48 hrs by broth macrodilution method; type: functional; conditions: ATCC 6258, 48 h
# Summary of the method: (§1)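 Yeasts grown 1 day on SDA at 37 °C, subcultured, suspended in saline and diluted in MOPS-buffered RPMI 1640 (pH 7.0) to 1-2 × 10^3 CFU/mL. Broth macrodilution per CLSI M27-A2, twofold dilutions 200-0.8 µg/mL (DMSO ≤2% final), aerobic, 37 °C, 48 h. MIC = 80% turbidity reduction vs drug-free control; MFC from SDA subculture at 37 °C. Three independent experiments in duplicate.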
# Candida tropicalis = assay: Antifungal activity against Candida tropicalis ATCC 13803 after 48 hrs by broth macrodilution method; type: functional; conditions: ATCC 13803, 48 h; summary of the method: as §1
# Candida albicans [1] = assay: Antifungal activity against Candida albicans D5 after 48 hrs by broth macrodilution method; type: functional; summary of the method: as §1
# Nakaseomyces glabratus = assay: Antifungal activity against Candida glabrata D10R after 48 hrs by broth macrodilution method; type: functional
# Summary of the method: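 Broth macrodilution per CLSI M27-A2 (minor modifications). Inoculum 1-2 × 10^3 CFU/mL in RPMI 1640 with L-glutamine, MOPS-buffered 0.165 M, pH 7.0. Twofold dilutions 200-0.8 µg/mL from DMSO stock (final DMSO ≤2%). Aerobic, 37 °C, 48 h. MIC = lowest concentration giving 80% turbidity reduction versus drug-free control. Three independent experiments in duplicate.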
# Epidermophyton floccosum = assay: Antifungal activity against Epidermophyton floccosum FF9 after 5 days by broth macrodilution method; type: functional; conditions: 120 h
# Summary of the method: (§2)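 Dermatophytes grown 5 days on SDA at 30 °C, subcultured. Conidial suspensions in saline were adjusted in MOPS-buffered RPMI 1640 (pH 7.0) to 1-2 × 10^4 CFU/mL. Macrodilution adapted from CLSI M38-A with 200-0.8 µg/mL twofold dilutions (DMSO ≤2%), incubated at 30 °C for 5 days. MIC at 80% turbidity reduction vs control; MFC by SDA subculture at 30 °C. Triplicate experiments in duplicate.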
# Trichophyton rubrum = assay: Antifungal activity against Trichophyton rubrum FF5 after 5 days by broth macrodilution method; type: functional; conditions: 120 h; summary of the method: as §2
# [2] = system: Trichophyton mentagrophytes; assay: Antifungal activity against Trichophyton mentagrophytes FF7 after 5 days by broth macrodilution method; type: functional; conditions: 120 h; summary of the method: as §2
# Microsporum canis = assay: Antifungal activity against Microsporum canis FF1 after 5 days by broth macrodilution method; type: functional; conditions: 120 h; summary of the method: as §2
# Nannizzia gypsea = assay: Antifungal activity against Microsporum gypseum FF3 after 5 days by broth macrodilution method; type: functional; conditions: 120 h; summary of the method: as §2
# Aspergillus flavus = assay: Antifungal activity against Aspergillus flavus F44 after 3 days by broth macrodilution method; type: functional; conditions: 72 h
# Summary of the method: (§3)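 Aspergillus inoculum from 3-day SDA subcultures at 30 °C; conidial suspension in 0.85% saline, diluted in RPMI 1640 (L-glutamine, no bicarbonate, 0.165 M MOPS, pH 7.0) to 1-2 × 10^4 CFU/mL. Twofold dilutions 200-0.8 µg/mL from DMSO stock (final DMSO ≤2%); macrodilution per CLSI M38-A, 30 °C, 3 days. MIC = lowest concentration giving 80% turbidity reduction vs drug-free control; MFC by subculture on SDA. Three independent experiments in duplicate.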
# Aspergillus fumigatus [3] = assay: Antifungal activity against Aspergillus fumigatus ATCC 46645 after 3 days by broth macrodilution method; type: functional; conditions: ATCC 46645, 72 h; summary of the method: as §3
# Aspergillus niger = assay: Antifungal activity against Aspergillus niger ATCC 16404 after 3 days by broth macrodilution method; type: functional; conditions: ATCC 16404, 72 h; summary of the method: as §3
# Candida albicans [4] = assay: Antifungal activity against Candida albicans ATCC 10231 after 48 hrs by broth macrodilution method; type: functional; conditions: ATCC 10231, 48 h; summary of the method: as §1
# Candida albicans [5] = assay: Inhibition of germ tube formation in Candida albicans ATCC 10231 after 3 hrs by hemocytometer; type: functional, organism-based
# Summary of the method: (§4)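 Overnight SDA cultures (37 °C) were suspended in NYP medium (N-acetylglucosamine 10^-3 mol/L, YNB 3.35 g/L, proline 10^-3 mol/L, NaCl 4.5 g/L, pH 6.7) at (1.0 ± 0.2) × 10^6 CFU/mL. Compound added at 1/2, 1/4 and 1/8 MIC (1% DMSO final), 3 h at 37 °C. 100 cells counted by hemocytometer; germ tube at least blastospore diameter, pseudohyphae excluded. Mean ± SD, three experiments.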
# Candida albicans [6] = assay: Inhibition of germ tube formation in Candida albicans D5 after 3 hrs by hemocytometer; type: functional, organism-based; summary of the method: as §4
# Candida albicans [7] = assay: Inhibition of germ tube formation in Candida albicans M1 after 3 hrs by hemocytometer; type: functional, organism-based; summary of the method: as §4
# Candida albicans [8] = assay: Antifungal activity against Candida albicans ATCC 10231 assessed as red fluorescence stained with FUN1 by flow cytometry; type: functional
# Summary of the method: (§5)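 Overnight SDA cells suspended in RPMI 1640 at (2.0 ± 0.2) × 10^6 CFU/mL. Twofold dilutions 256 to one µg/mL applied at 35 °C, humid, no agitation, 2, 4 and 24 h. Washed; FUN-1 0.5 µM in PBS/2% glucose (20 min, 35 °C, FL2) or PI 1 µg/mL with 0.125% deoxycholate (~10 min, room temperature, FL3). ≥7500 events; marker included ≤5% of drug-free control cells.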
# Aspergillus fumigatus [9] = assay: Antifungal activity against Aspergillus fumigatus ATCC 46645 assessed as red fluorescence stained with FUN1 by flow cytometry; type: functional, organism-based
# Summary of the method: (§6)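 Conidia from 4–7-day SDA cultures suspended in water with 0.01% Tween 80 at (2.0 ± 0.2) × 10^6 CFU/mL. Exposed to twofold dilutions 256 to one µg/mL at 35 °C, water bath with agitation, 3, 4 and 24 h. FUN-1 0.5 µM (20 min, 35 °C, FL2) or PI 1 µg/mL (1 h, 35 °C, FL3); ≥7500 events; positive-cell marker set at ≤5% of drug-free controls.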
# Candida albicans [10] = assay: Antifungal activity against Candida albicans ATCC 10231 assessed as red fluorescence stained with PI by flow cytometry; type: functional; summary of the method: as §5
# Aspergillus fumigatus [11] = assay: Antifungal activity against Aspergillus fumigatus ATCC 46645 assessed as red fluorescence stained with PI by flow cytometry; type: functional; summary of the method: as §6
SMILES,MFC (Pichia kudriavzevii) [µg/mL],MIC (Pichia kudriavzevii) [µg/mL],MFC (Candida tropicalis) [µg/mL],MIC (Candida tropicalis) [µg/mL],MFC (Candida albicans [1]) [µg/mL],MIC (Candida albicans [1]) [µg/mL],MFC (Nakaseomyces glabratus) [µg/mL],MIC (Nakaseomyces glabratus) [µg/mL],MFC (Epidermophyton floccosum) [µg/mL],MIC (Epidermophyton floccosum) [µg/mL],MFC (Trichophyton rubrum) [µg/mL],MIC (Trichophyton rubrum) [µg/mL],MFC [2] [µg/mL],MIC [2] [µg/mL],MFC (Microsporum canis) [µg/mL],MIC (Microsporum canis) [µg/mL],MFC (Nannizzia gypsea) [µg/mL],MIC (Nannizzia gypsea) [µg/mL],MFC (Aspergillus flavus) [µg/mL],MIC (Aspergillus flavus) [µg/mL],other results
CCOC(=O)c1sc2ccccc2c1Nc1ccc(F)cc1,> 200,> 200,> 200,> 200,> 200,> 200,> 200,> 200,> 200,> 200,> 200,> 200,> 200,> 200,> 200,> 200,> 200,> 200,> 200,> 200,MFC (Aspergillus fumigatus [3]): > 200 µg/mL; MIC (Aspergillus fumigatus [3]): > 200 µg/mL; MFC (Aspergillus niger): > 200 µg/mL; MIC (Aspergillus niger): > 200 µg/mL; MFC (Candida albicans [4]): > 200 µg/mL; MIC (Candida albicans [4]): > 200 µg/mL
CCOC(=O)c1sc2ccccc2c1Nc1ccc(OC)cc1OC,> 200,> 200,> 200,> 200,> 200,> 200,> 200,> 200,> 200,> 200,> 200,> 200,> 200,> 200,> 200,> 200,> 200,> 200,> 200,> 200,MFC (Aspergillus fumigatus [3]): > 200 µg/mL; MIC (Aspergillus fumigatus [3]): > 200 µg/mL; MFC (Aspergillus niger): > 200 µg/mL; MIC (Aspergillus niger): > 200 µg/mL; MFC (Candida albicans [4]): > 200 µg/mL; MIC (Candida albicans [4]): > 200 µg/mL
CCOC(=O)c1sc2ccccc2c1Nc1cccnc1,> 200,> 200,> 200,> 200,> 200,> 200,> 200,> 200,> 50,6.25,> 50,3.13,> 50,3.13,> 50,3.13,> 50,6.25,> 200,> 200,MFC (Aspergillus fumigatus [3]): > 200 µg/mL; MIC (Aspergillus fumigatus [3]): > 200 µg/mL; MFC (Aspergillus niger): > 200 µg/mL; MIC (Aspergillus niger): > 200 µg/mL; MFC (Candida albicans [4]): > 200 µg/mL; MIC (Candida albicans [4]): > 200 µg/mL
CCOC(=O)c1sc2ccccc2c1Nc1ccc(O)cc1O,> 50,25,> 50,50,> 50,25,> 50,25,12.5,6.25,25,12.5,25,12.5,12.5,12.5,25,12.5,> 100,> 100,MFC (Aspergillus fumigatus [3]): > 100 µg/mL; MIC (Aspergillus fumigatus [3]): > 100 µg/mL; MFC (Aspergillus niger): > 100 µg/mL; MIC (Aspergillus niger): > 100 µg/mL; Activity (Candida albicans [5]): Active; Activity (Candida albicans [6]): Active; Activity (Candida albicans [7]): Active; MFC (Candida albicans [4]): > 200 µg/mL; MIC (Candida albicans [4]): 25 µg/mL
c1cncc(Nc2csc3ccccc23)c1,> 100,100,> 100,100,> 50,50,> 50,50,> 12.5,12.5,12.5,3.13,> 12.5,12.5,> 12.5,12.5,> 12.5,12.5,100,50,MFC (Aspergillus fumigatus [3]): > 50 µg/mL; MIC (Aspergillus fumigatus [3]): 25 µg/mL; MFC (Aspergillus niger): > 100 µg/mL; MIC (Aspergillus niger): 50 µg/mL; Activity (Candida albicans [5]): Active; Activity (Candida albicans [6]): Active; Activity (Candida albicans [7]): Active; Activity (Candida albicans [8]): 60%; Activity (Aspergillus fumigatus [9]): Active; Activity (Candida albicans [10]): 40%; Activity (Aspergillus fumigatus [11]): 40%; MFC (Candida albicans [4]): 100 µg/mL; MIC (Candida albicans [4]): 50 µg/mL
